Test results: ChEMBL document CHEMBL1177870, “Multiple toxin production in the cyanobacterium microcystis: isolation of the toxic protease inhibitor cyanopeptolin 1020” (J Nat Prod, 2010)
Calls of active or inactive are those of the source. The rule behind the calls is not given here.

How the values were obtained:
[1] = Inhibition of bovine trypsin; design: species or system Bos taurus
Method in brief: (§1)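 Fluorogenic kinetic assay. Protease and inhibitor preincubated at RT for 30 min before substrate was added. Read at ex 355/em 480 nm every 30 s for 1 h. Initial rates were taken by linear regression, and fractional activity was the inhibited rate over the uninhibited blank rate.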

[2] = Toxicity in Thamnocephalus platyurus after 24 hrs by acute toxicity assay; format: organism-based; conditions: in vivo
Method in brief: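 Thamnocephalus platyurus instar II–III larvae hatched from cysts were exposed in multiwell plates for 24 h to six concentrations from 0.1 to 100 µM of highly purified compound, with 20–30 animals per concentration. LC50 was obtained by nonlinear regression.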

[3] = target: T1, Tissue-type plasminogen activator (Homo sapiens, UniProt P00750); assay: Inhibition of human tissue plasminogen activator; method in brief: as §1
Target sequence in this assay (P00750 whole entry): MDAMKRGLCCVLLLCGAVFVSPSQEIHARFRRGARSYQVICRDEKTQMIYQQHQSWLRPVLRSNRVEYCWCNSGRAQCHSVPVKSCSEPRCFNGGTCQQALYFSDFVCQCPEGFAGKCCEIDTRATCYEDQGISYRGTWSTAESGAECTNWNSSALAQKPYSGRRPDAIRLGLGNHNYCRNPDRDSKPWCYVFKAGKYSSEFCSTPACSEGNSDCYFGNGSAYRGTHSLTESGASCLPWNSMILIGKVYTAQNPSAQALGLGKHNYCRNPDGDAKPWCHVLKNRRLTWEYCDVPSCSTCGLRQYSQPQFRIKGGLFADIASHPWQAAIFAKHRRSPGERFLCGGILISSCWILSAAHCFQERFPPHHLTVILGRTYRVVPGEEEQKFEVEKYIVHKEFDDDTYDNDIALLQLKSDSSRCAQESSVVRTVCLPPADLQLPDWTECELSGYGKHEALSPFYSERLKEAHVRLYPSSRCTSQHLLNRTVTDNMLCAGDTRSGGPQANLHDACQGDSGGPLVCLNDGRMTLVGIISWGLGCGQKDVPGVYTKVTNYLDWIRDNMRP

Prothrombin [4] = target: T2, Prothrombin (Homo sapiens, UniProt P00734); assay: Inhibition of thrombin at < 2.5 uM; method in brief: as §1
Plasminogen = Plasminogen (Homo sapiens, UniProt P00747); assay: Inhibition of plasmin; method in brief: as §1
[5] = Inhibition of chymotrypsin; method in brief: as §1
Coagulation factor XI = Coagulation factor XI (Homo sapiens, UniProt P03951); assay: Inhibition of factor 11a; method in brief: as §1
[6] = Inhibition of human kallikrein; method in brief: as §1
[7] = Inhibition of trypsin; method in brief: as §1
[8] = target: T1, Tissue-type plasminogen activator; assay: Inhibition of human tissue plasminogen activator at < 2.5 uM; method in brief: as §1
Target sequence in this assay (P00750 36-562 limits assumed): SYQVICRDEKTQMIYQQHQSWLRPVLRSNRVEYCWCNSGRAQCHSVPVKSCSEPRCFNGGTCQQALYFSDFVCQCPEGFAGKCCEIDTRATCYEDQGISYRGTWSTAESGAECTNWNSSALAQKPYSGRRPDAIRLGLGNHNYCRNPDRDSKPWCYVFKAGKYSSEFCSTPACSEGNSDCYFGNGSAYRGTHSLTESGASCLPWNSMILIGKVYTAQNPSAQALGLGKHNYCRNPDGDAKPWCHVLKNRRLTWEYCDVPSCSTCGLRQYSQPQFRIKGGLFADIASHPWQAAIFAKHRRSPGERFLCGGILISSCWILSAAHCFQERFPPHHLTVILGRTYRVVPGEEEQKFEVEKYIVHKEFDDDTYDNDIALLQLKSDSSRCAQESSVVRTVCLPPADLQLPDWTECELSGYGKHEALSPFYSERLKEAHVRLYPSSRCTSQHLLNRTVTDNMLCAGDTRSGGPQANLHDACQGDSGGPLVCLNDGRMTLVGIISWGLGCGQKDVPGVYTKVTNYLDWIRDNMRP

[9] = target: T3, Urokinase-type plasminogen activator (Homo sapiens, UniProt P00749); assay: Inhibition of human LMW urokinase at < 2.5 uM; method in brief: as §1
[10] = target: T3, Urokinase-type plasminogen activator; assay: Inhibition of human LMW urokinase; method in brief: as §1
Prothrombin [11] = target: T2, Prothrombin; assay: Inhibition of thrombin; method in brief: as §1

Sequence of Plasminogen (P00747 97-580 limits assumed): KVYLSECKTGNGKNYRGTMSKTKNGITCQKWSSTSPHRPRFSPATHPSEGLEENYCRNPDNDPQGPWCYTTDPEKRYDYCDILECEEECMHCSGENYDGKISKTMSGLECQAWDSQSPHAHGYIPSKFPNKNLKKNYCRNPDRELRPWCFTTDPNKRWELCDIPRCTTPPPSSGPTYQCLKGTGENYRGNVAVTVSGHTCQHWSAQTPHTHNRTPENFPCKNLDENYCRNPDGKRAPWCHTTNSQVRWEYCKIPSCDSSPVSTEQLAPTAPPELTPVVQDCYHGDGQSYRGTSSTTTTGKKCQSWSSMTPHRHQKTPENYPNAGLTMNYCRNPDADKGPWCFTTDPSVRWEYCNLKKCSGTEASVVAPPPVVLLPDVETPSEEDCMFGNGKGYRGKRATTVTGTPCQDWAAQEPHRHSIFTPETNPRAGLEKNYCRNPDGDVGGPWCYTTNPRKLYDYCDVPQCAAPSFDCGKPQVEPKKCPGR
Sequence of Plasminogen (P00747 581-810 limits assumed): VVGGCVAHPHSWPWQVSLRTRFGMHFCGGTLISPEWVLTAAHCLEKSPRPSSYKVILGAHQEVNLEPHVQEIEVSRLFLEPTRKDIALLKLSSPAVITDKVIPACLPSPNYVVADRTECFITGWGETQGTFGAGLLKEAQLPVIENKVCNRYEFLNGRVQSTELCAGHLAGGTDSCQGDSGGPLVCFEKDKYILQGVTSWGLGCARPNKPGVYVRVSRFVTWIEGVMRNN
Sequence of Coagulation factor XI (P03951 19-387 limits assumed): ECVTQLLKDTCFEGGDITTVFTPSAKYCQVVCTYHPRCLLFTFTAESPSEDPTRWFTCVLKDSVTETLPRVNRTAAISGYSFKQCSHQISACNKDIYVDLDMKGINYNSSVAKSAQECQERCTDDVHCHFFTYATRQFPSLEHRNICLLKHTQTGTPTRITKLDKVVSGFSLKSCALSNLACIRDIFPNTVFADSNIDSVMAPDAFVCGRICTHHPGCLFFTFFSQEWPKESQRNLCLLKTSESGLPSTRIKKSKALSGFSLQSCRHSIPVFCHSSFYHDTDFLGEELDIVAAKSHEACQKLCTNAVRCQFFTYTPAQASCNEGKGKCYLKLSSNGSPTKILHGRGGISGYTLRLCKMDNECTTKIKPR
Sequence of Coagulation factor XI (P03951 388-625 limits assumed): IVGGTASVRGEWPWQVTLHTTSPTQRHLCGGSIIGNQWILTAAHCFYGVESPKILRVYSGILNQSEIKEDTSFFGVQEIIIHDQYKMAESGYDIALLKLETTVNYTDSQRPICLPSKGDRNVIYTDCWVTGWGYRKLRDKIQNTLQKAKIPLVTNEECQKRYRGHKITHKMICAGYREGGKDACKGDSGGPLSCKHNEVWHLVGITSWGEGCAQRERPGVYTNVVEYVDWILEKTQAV

CC(C)C[C@@H](NC(=O)[C@H](O)COS(=O)(=O)O)C(=O)N[C@@H]1C(=O)N[C@@H](CCCNC(=N)N)C(=O)N[C@H]2CC[C@@H](O)N(C2=O)[C@@H](CC(C)C)C(=O)N(C)[C@@H](Cc2ccc(O)cc2)C(=O)N[C@@H](C(C)C)C(=O)O[C@@H]1C
IC50 [1]: 10 nM

CCCCCC(=O)N[C@@H](CCC(=O)O)C(=O)N[C@@H]1C(=O)N[C@@H](CCCNC(=N)N)C(=O)N[C@H]2CC[C@@H](O)N(C2=O)[C@@H](Cc2ccccc2)C(=O)N(C)[C@@H](Cc2ccc(O)cc2)C(=O)N[C@@H](C(C)C)C(=O)O[C@@H]1C [CYANOPEPTOLIN 1020]
LC50 at 24 h [2]: 8800 nM
IC50 [3]: > 2500 nM
inhibition (Prothrombin [4]): inactive
IC50 (Plasminogen): 490 nM
IC50 [5]: 1800 nM
IC50 (Coagulation factor XI): 3.9 nM
IC50 [6]: 4.5 nM
IC50 [7]: 0.67 nM
inhibition [8]: inactive
inhibition [9]: inactive
IC50 [10]: > 605000 nM
IC50 (Prothrombin [11]): > 2500 nM
